Key:
Assay type in all cases: cell-based
[1] = target: T1, Androgen receptor (Homo sapiens) (UniProt P10275); assay: Downregulation of androgen receptor expression in human MCF7 cells at 10 uM after 6 hrs in presence of proteasome inhibitor MG132 by Western blot method relative to lamin B
T1 sequence (whole entry): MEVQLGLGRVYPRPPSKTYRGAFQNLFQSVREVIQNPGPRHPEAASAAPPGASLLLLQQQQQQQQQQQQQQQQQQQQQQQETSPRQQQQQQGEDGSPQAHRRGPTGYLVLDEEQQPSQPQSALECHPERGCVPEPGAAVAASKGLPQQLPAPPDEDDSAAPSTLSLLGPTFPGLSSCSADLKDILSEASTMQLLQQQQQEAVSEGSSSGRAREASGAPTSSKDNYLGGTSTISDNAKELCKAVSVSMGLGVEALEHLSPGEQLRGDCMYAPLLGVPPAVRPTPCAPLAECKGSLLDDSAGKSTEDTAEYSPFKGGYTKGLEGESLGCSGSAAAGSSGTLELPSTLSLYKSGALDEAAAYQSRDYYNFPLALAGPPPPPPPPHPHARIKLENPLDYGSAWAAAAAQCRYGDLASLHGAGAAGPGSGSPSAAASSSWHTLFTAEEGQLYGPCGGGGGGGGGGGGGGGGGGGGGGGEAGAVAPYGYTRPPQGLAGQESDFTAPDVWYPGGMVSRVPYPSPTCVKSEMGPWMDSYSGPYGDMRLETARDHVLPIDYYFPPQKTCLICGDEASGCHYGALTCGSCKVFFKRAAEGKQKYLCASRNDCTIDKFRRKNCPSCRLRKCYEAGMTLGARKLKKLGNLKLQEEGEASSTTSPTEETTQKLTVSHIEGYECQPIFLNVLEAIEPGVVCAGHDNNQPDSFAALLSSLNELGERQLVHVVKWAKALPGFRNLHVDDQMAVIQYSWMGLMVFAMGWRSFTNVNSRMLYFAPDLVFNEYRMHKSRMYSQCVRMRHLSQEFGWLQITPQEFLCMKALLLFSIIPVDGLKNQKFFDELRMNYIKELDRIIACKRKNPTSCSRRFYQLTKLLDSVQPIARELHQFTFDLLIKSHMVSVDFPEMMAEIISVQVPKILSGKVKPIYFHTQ
How it was run: (§1)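 MCF-7 cells kept in DMEM with 10% FBS, kanamycin and 10 μg/mL insulin, then exposed to compounds for 6 h. Lysates made in SDS buffer (0.1 M Tris-HCl pH 8.0, 10% glycerol, 1% SDS), boiled, BCA-normalized and run on SDS-PAGE. Blots probed with anti-ERα, AR, AhR or VDR and β-actin or lamin B. Chemiluminescence quantified as target/loading-protein ratio; means ± S.E., n=3.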

[2] = target: T2, Estrogen receptor (Homo sapiens) (UniProt P03372); assay: Downregulation of ERalpha expression in human MCF7 cells at 3 uM after 6 hrs by Western blot method relative to beta-actin; how it was run: as §1
T2 sequence (whole entry): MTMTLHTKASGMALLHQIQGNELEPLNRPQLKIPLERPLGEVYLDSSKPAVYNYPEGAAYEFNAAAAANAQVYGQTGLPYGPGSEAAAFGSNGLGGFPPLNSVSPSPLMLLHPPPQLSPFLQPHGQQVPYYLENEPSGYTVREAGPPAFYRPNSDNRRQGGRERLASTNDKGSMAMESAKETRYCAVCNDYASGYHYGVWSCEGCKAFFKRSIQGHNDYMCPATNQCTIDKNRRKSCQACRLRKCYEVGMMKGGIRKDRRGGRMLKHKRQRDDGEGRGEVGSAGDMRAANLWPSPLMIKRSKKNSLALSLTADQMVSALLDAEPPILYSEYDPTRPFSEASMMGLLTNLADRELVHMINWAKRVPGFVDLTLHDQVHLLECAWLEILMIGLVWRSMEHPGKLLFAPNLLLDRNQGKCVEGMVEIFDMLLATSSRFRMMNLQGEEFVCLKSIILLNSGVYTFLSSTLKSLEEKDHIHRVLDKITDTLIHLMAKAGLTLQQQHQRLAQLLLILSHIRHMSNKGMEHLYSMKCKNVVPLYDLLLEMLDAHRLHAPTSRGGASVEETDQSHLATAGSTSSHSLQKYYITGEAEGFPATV

Estrogen receptor = target: T3, Estrogen receptor (Homo sapiens, UniProt P03372); assay: Antagonist activity at GAL4-fused human ERalpha LBD expressed in HEK293 cells assessed as inhibition of 17beta-estradiol-induced transcriptional activation after 16 to 20 hrs by luciferase reporter gene assay
T3 sequence (P03372 whole entry): T2 sequence (whole entry)
How it was run: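 HEK293 cells grown in phenol red-free DMEM with 10% FBS at 37 °C, 5% CO2. Calcium phosphate co-transfection with GAL4-hERα LBD plasmid, MH100x4-tk-luciferase reporter and β-galactosidase normalization plasmid. Compounds added 8 h post-transfection with 0.3 nM 17β-estradiol; harvested 16–20 h later. Luciferase normalized to β-galactosidase; means of triplicate assays.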

[3] = target: T2, Estrogen receptor (Homo sapiens); assay: Downregulation of ERalpha expression in human MCF7 cells at 10 uM after 6 hrs in presence of proteasome inhibitor MG132 by Western blot method relative to lamin B; how it was run: as §1
[4] = target: T2, Estrogen receptor (Homo sapiens); assay: Downregulation of ERalpha expression in human MCF7 cells at 1 uM after 6 hrs in presence of proteasome inhibitor MG132 by Western blot method relative to lamin B; how it was run: as §1
[5] = target: T2, Estrogen receptor (Homo sapiens); assay: Downregulation of ERalpha expression in human MCF7 cells at 1 uM after 6 hrs by Western blot method relative to beta-actin; how it was run: as §1
[6] = target: T2, Estrogen receptor (Homo sapiens); assay: Downregulation of ERalpha expression in human MCF7 cells at 3 uM after 6 hrs in presence of proteasome inhibitor MG132 by Western blot method relative to lamin B; how it was run: as §1
[7] = target: T2, Estrogen receptor (Homo sapiens); assay: Downregulation of ERalpha expression in human MCF7 cells after 6 hrs by Western blot method; how it was run: as §1
[8] = target: T2, Estrogen receptor (Homo sapiens); assay: Downregulation of ERalpha expression in human MCF7 cells at 10 uM after 6 hrs by Western blot method relative to beta-actin; how it was run: as §1
[9] = target: T1, Androgen receptor (Homo sapiens); assay: Downregulation of androgen receptor expression in human MCF7 cells at 10 uM after 6 hrs by Western blot method relative to lamin B; how it was run: as §1
[10] = target: T2, Estrogen receptor (Homo sapiens); assay: Downregulation of ERalpha expression in human MCF7 cells at 1 uM after 6 hrs by Western blot method relative to lamin B; how it was run: as §1
[11] = target: T2, Estrogen receptor (Homo sapiens); assay: Downregulation of ERalpha expression in human MCF7 cells at 3 uM after 6 hrs by Western blot method relative to lamin B; how it was run: as §1

Activity [1]: 77%
Activity [2]: 57%
IC50 (Estrogen receptor): 0.045 µM
Activity [3]: 105%
Activity [4]: 117%
Activity [5]: 76%
Activity [6]: 101%
Activity [7]: Dose-dependent effect
Activity [8]: 44%
Activity [9]: 98%
Activity [10]: 58 to 76%
Activity [11]: 47 to 59%
Structure (SMILES): CCCCCCCCCCNCCOc1ccc(C(CCC)(CCC)c2ccc(O)c(C)c2)cc1C
